One may read the IC50 as the concentration needed to halve the response being measured.

The text below walks through data of ChEMBL document CHEMBL4346661, “Design, synthesis and evaluation of novel diaryl-1,5-diazoles derivatives bearing morpholine as potent dual COX-2/5-LOX inhibitors and antitumor agents” (Eur J Med Chem, 2019).

The target in test [1] is T1, Prostaglandin G/H synthase 2 (Homo sapiens, UniProt P35354).
T1 sequence (P35354 whole entry): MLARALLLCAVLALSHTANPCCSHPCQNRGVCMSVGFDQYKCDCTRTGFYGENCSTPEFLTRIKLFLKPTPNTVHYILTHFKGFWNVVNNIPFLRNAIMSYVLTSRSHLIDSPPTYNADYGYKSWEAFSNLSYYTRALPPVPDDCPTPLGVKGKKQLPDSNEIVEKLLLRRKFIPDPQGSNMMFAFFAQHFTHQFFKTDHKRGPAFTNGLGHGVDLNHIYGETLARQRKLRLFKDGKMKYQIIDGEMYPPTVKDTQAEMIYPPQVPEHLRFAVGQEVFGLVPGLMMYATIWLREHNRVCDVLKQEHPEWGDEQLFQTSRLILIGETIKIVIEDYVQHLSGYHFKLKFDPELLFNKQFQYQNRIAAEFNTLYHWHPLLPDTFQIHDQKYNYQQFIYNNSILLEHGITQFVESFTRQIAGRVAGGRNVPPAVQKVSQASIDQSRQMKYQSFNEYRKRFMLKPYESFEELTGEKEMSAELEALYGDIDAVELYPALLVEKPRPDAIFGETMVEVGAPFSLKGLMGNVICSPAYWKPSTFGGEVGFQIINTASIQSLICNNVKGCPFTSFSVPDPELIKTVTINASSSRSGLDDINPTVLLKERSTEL
Description: Inhibition of COX2 (unknown origin) using arachidonic acid as substrate incubated for 10 mins by Ellman's reagent based COX-1/COX-2 ELISA assay.

Test [2] deals with B16-F10. As to the kind of experiment: Antitumor activity against mouse B16F10 cells implanted in nude mouse assessed as reduction in tumor size at 20 mg/kg, ip administered once per 2 days for 14 days by caliper method. The class given is functional. The essentials:
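Nude mice were given 5×10^6 F10 cells subcutaneously in the right flank. At about 100 mm3, 24 mice were randomized into four groups of vehicle or compound. Dosing was intraperitoneal every two days for two weeks. Tumor volume was recorded every other day. Tumors were excised and weighed after the last treatment, and body weight was monitored.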

Test [3] has as its target Prostaglandin G/H synthase 1 (Homo sapiens, UniProt P23219). As to the kind of experiment: Inhibition of COX1 (unknown origin) using arachidonic acid as substrate incubated for 10 mins by Ellman's reagent based COX-1/COX-2 ELISA assay. (In general: Ellman's reagent forms a yellow product with free thiols.)
In test [4] the test system is B16-F10. Description: Induction of apoptosis in mouse B16F10 cells assessed as early apoptosis cells at 25 uM incubated for 48 hrs by Annexin-V-FITC/propidium iodide staining-based flow cytometric analysis (reference value: 2.93%). In kind it is functional. The essentials: (§1)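 F10 cells were exposed to 0, 3.125, 6.25, 12.5 or 25 µM for 48 h. Cells were stained with Annexin V/PI and read by flow cytometry. Data are mean ± SD of three independent experiments.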

Test [5] deals with B16-F10. Description: Induction of apoptosis in mouse B16F10 cells assessed as viable cells at 25 uM incubated for 48 hrs by Annexin-V-FITC/propidium iodide staining-based flow cytometric analysis (reference value: 94%). In kind it is functional. To be noted: B16-F10, 48 h, read-out: Activity. The essentials:
as §1
Background: Flow cytometry measures light scatter and fluorescence of single cells or particles in a stream.

The test system of test [6] is B16-F10. Description: Induction of apoptosis in mouse B16F10 cells assessed as early apoptosis cells at 3.125 uM incubated for 48 hrs by Annexin-V-FITC/propidium iodide staining-based flow cytometric analysis (reference value: 2.93%). In kind it is functional. The essentials: as §1
For test [7], the system named is B16-F10. Description: Induction of apoptosis in mouse B16F10 cells assessed as late apoptosis cells at 6.25 uM incubated for 48 hrs by Annexin-V-FITC/propidium iodide staining-based flow cytometric analysis (reference value: 2.88%). In kind it is functional. The essentials:
as §1

Test [8] has as its system B16-F10. Description: Induction of apoptosis in mouse B16F10 cells assessed as viable cells at 25 uM incubated for 48 hrs in presence of apoptosis inhibitor z-VAD-fmk by Annexin-V-FITC/propidium iodide staining-based flow cytometric analysis (reference value: 92.5%). In kind it is functional. As to conditions: B16-F10, 48 h, read-out: Activity.
The test system of the next test is HeLa. As to the kind of experiment: Antiproliferative activity against human HeLa cells incubated for 48 hrs by MTT assay. In kind it is functional, cell-based. The essentials:
(§2)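 MTT assay on F10 (murine melanoma), HeLa, A549, MCF-7 and 293T (human renal epithelium) cells. IC50 given as mean ± SD of three independent experiments.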
On the technique in general: Tetrazolium assays rely on reduction of a dye to a coloured formazan, in cell work by metabolically active cells.

Test [9] relates to B16-F10. Description: Induction of cell cycle arrest in mouse B16F10 cells assessed as cell accumulation at G1 phase at 25 uM incubated for 48 hrs by propidium iodide staining-based flow cytometric analysis (reference value: 59.73%). The class given is functional.
Test [10] has as its system B16-F10. Description: Induction of cell cycle arrest in mouse B16F10 cells assessed as cell accumulation at S phase at 6.25 uM incubated for 48 hrs by propidium iodide staining-based flow cytometric analysis (reference value: 14.16%). The class given is functional.
Test [11] concerns B16-F10. As to the kind of experiment: Induction of cell cycle arrest in mouse B16F10 cells assessed as increase in cell accumulation at G2 phase at incubated for 48 hrs by propidium iodide staining-based flow cytometric analysis. The class given is functional.
For test [12], the system named is B16-F10. As to the kind of experiment: Induction of apoptosis in mouse B16F10 cells assessed as late apoptosis cells at 25 uM incubated for 48 hrs by Annexin-V-FITC/propidium iodide staining-based flow cytometric analysis (reference value: 2.88%). The class given is functional. The essentials: as §1
The subject of test [13] is B16-F10. Description: Induction of apoptosis in mouse B16F10 cells assessed as viable cells at 12.5 uM incubated for 48 hrs in presence of apoptosis inhibitor z-VAD-fmk by Annexin-V-FITC/propidium iodide staining-based flow cytometric analysis (reference value: 92.5%). In kind it is functional. As to conditions: B16-F10, 48 h, read-out: Activity.
In test [14] the test system is B16-F10. As to the kind of experiment: Induction of cell cycle arrest in mouse B16F10 cells assessed as cell accumulation at S phase at 12.5 uM incubated for 48 hrs by propidium iodide staining-based flow cytometric analysis (reference value: 14.16%). In kind it is functional.
The test system of test [15] is B16-F10. Description: Induction of apoptosis in mouse B16F10 cells assessed as early apoptosis cells at 6.25 uM incubated for 48 hrs in presence of apoptosis inhibitor z-VAD-fmk by Annexin-V-FITC/propidium iodide staining-based flow cytometric analysis (reference value: 3.83%). In kind it is functional.
For test [16], the system named is B16-F10. Description: Antiproliferative activity against mouse B16F10 cells incubated for 48 hrs by MTT assay. In kind it is functional, cell-based. To be noted: B16-F10, 48 h. The essentials: as §2
Test [17] relates to B16-F10. Description: Induction of apoptosis in mouse B16F10 cells assessed as early apoptosis cells at 12.5 uM incubated for 48 hrs in presence of apoptosis inhibitor z-VAD-fmk by Annexin-V-FITC/propidium iodide staining-based flow cytometric analysis (reference value: 3.83%). In kind it is functional.
Test [18] has as its system B16-F10. Description: Induction of cell cycle arrest in mouse B16F10 cells assessed as cell accumulation at S phase at 25 uM incubated for 48 hrs by propidium iodide staining-based flow cytometric analysis (reference value: 14.16%). In kind it is functional.
Test [19] is described as follows: Inhibition of 5-LOX assessed as calcium ionophore A23187-stimulated LTB4 production preincubated for 30 mins followed by calcium ionophore A23187 addition and measured after 30 mins by ELISA.
For test [20], the system named is B16-F10. Description: Induction of cell cycle arrest in mouse B16F10 cells assessed as cell accumulation at S phase at 3.125 uM incubated for 48 hrs by propidium iodide staining-based flow cytometric analysis (reference value: 14.16%). In kind it is functional.
For test [21], the system named is B16-F10. Description: Induction of apoptosis in mouse B16F10 cells assessed as necrosis cells at 3.125 uM incubated for 48 hrs by Annexin-V-FITC/propidium iodide staining-based flow cytometric analysis (reference value: 0.186%). The class given is functional. The essentials:
as §1

The subject of test [22] is B16-F10. Description: Induction of cell cycle arrest in mouse B16F10 cells assessed as cell accumulation at G2 phase at 6.25 uM incubated for 48 hrs by propidium iodide staining-based flow cytometric analysis (reference value: 22.43%). In kind it is functional.

Sequence of Prostaglandin G/H synthase 1 (P23219 whole entry): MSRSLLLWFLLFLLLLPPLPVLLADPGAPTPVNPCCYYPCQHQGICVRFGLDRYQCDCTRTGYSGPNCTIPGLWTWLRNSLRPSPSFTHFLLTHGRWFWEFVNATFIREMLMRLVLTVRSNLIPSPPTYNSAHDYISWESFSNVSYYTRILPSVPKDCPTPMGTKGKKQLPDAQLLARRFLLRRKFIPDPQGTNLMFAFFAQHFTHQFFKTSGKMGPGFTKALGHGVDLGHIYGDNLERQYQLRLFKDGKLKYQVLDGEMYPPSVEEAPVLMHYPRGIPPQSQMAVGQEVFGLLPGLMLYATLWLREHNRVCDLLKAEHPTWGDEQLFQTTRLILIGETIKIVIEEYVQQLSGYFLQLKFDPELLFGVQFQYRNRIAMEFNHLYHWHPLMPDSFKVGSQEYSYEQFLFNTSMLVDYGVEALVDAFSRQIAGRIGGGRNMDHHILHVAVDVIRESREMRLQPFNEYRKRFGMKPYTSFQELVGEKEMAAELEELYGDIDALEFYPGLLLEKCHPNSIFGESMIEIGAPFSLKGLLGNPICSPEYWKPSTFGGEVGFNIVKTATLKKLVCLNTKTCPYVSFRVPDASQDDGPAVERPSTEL

For `NS(=O)(=O)c1ccc(-n2nc(C(=O)NCCCN3CCOCC3)cc2-c2ccc(C(F)(F)F)cc2)cc1`, the concentration for half-maximal inhibition (IC50) in test [1] came to 0.17 µM; in test [3], 32.1 µM; with HeLa, 8.08 µM; with B16-F10 [16], 6.43 µM; in [19] it was 0.68 µM. Further, the Activity in the test with B16-F10 [2] turned out to be 1076.58 mm3; in the test with B16-F10 [4] it was 40.8%; in the test on B16-F10 [6], 7.97%; with B16-F10 [7] it was 7.9%; with B16-F10 [9] it was 50.93%; with B16-F10 [10], 15.23%. Moreover, the Activity result is “Dose-dependent effect” in the test on B16-F10 [11]; 6.11% with B16-F10 [12]; 15.42% in the test with B16-F10 [14]; 5.74% with B16-F10 [15]; 6.13% in the test with B16-F10 [17]; 12.87% in the test with B16-F10 [18]. For the same molecule, the Activity with B16-F10 [20] came out at 11.16%; in the test with B16-F10 [21], 0.597%; in the test on B16-F10 [22], 31.04%. Also, the viability at 25 µM was 51.8% in the test on B16-F10 [5] and 78.8% in the test on B16-F10 [8]. Also, in the test with B16-F10 [13], the viability at 12.5 µM was found to be 84%.
